Assay results taken from ChEMBL document CHEMBL2093137, “WHO-TDR NTD Screening”.
≈ marks a conversion by molar mass, not a printed value.

Legend:
[1] = WHO-TDR: Cytotoxicity; type: toxicity, cell-based; conditions: human, MRC5 cells
Onchocerca lienalis = assay: WHO-TDR: Onchocerciasis; type: functional; parameters: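 at 12.5 µM on microfilariae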
How it was run: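 Microfilariae of Onchocerca ochengi or Onchocerca lienalis, animal pathogens standing in for the human parasite, were exposed to compounds in a whole-organism screen. The compounds came from a 10,000-compound diverse Life Chemicals library filtered for drug-likeness and reactive groups. Results are expressed as percent inhibition and IC50.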

Plasmodium falciparum K1 = assay: WHO-TDR: Malaria; type: functional, organism-based, Homo sapiens; conditions: Erythrocyte
How it was run: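 Life Chemicals supplied the diverse library of 10,000 compounds, which had been filtered for drug-likeness and reactive groups. Each was screened against the K1 strain of Plasmodium falciparum at its intra-erythrocytic stage in human red blood cells, using previously published standard procedures and a reference drug as positive control. The table reports IC50 for antiplasmodial potency.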

[2] = tested on: Trypanosoma brucei brucei; assay: WHO-TDR: Human African Trypanosomiasis (HAT); type: functional, organism-based; conditions: Squib-427
How it was run: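 Following previously published standard procedures, with reference drugs as positive controls, a whole-organism assay was run against bloodstream-form Trypanosoma brucei, Squib 427 strain. The compounds, 10,000 in all, came from a diverse Life Chemicals library filtered for drug-likeness and reactive groups. Reported values are IC50 for antiparasitic potency.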

Schistosoma mansoni = assay: WHO-TDR: Schistosomiasis; type: functional; parameters: concentration or dose not given beside the values
How it was run: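 In this whole-organism assay, larval and/or adult worms of Schistosoma mansoni (Puerto Rican strain) were exposed to compounds from a diverse Life Chemicals library of 10,000 members. A reference drug served as positive control. Activity is stated as percent inhibition and IC50.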

Leishmania infantum = assay: WHO-TDR: Leishmaniasis; type: functional, organism-based, Mus musculus; conditions: Macrophage
How it was run: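 IC50 values describe antiparasitic potency in this whole-organism screen. Leishmania infantum MHOM/MA(BE)/67 amastigotes were tested inside murine peritoneal macrophages against a 10,000-compound diverse Life Chemicals library. A reference drug served as positive control.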

Trypanosoma cruzi = assay: WHO-TDR: Chagas disease; type: functional, organism-based, Homo sapiens; conditions: MRC5
How it was run: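 Following previously published standard procedures, with a reference drug as positive control, a whole-organism assay was run on Trypanosoma cruzi Tulahuen CL2 beta-galactosidase strain amastigotes inside MRC-5SV2 human lung fibroblast host cells. The 10,000 compounds tested formed a diverse Life Chemicals library filtered for drug-likeness and reactive groups. Results are expressed as IC50 for antiparasitic potency.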

IC50 (Plasmodium falciparum K1) [µg/mL] | IC50 [2] [µg/mL] | IC50 (Leishmania infantum) [µg/mL] | Compound | IC50 [1] [µg/mL] | % Inhibition (Onchocerca lienalis) [%] | % Inhibition (Schistosoma mansoni) [%] | IC50 (Trypanosoma cruzi) [µg/mL]
> 11.5 | 2.16 (≈ 4.75 µM) | 3.65 (≈ 8.02 µM) | Cn1cc(S(=O)(=O)N2CCN(C(c3ccccc3)c3ccccc3)CC2)c(=O)n(C)c1=O | > 11.5 | 0 | 0 | 0.34 (≈ 0.749 µM)
5.04 (≈ 9.72 µM) | > 15.6 | 5.04 (≈ 9.71 µM) | O=C(Nc1ccc2c(c1)OCCO2)c1oc2ccccc2c1NC(=O)C1c2ccccc2Oc2ccccc21 | > 15.6 | 0 | 100 | > 15.6
9.4 (≈ 30 µM) | > 9.4 | 0.304 (≈ 0.97 µM) | O=C(Nc1ccc(-c2cn3c(n2)SCC3)cc1)C1CCCC1 | > 9.4 | 0 | 0 | > 9.4
0.5 (≈ 1.24 µM) | 0.314 (≈ 0.78 µM) | 3.82 (≈ 9.49 µM) | CCN(CC)CCSc1ccc(-c2sc(-c3ccc(F)cc3)nc2C)nn1 | > 12.1 | 6.7 | 0 | 3.25 (≈ 8.09 µM)
3.16 (≈ 7.83 µM) | 3.3 (≈ 8.17 µM) | 0.392 (≈ 0.971 µM) | CC(Sc1ccc2nnc(CCNC(=O)c3ccccc3)n2n1)c1ccccc1 (stereo unspecified) | > 12.1 | 0 | 66.7 | 5.24 (≈ 13 µM)
3.39 (≈ 8.08 µM) | 4.33 (≈ 10.3 µM) | > 13.7 | CN(C)CCN(C(=O)CCSc1ccccc1)c1nc2c(Cl)cccc2s1 | > 13.7 | 0 | 75 | 4.15 (≈ 9.88 µM)
0.324 (≈ 0.809 µM) | 0.435 (≈ 1.09 µM) | 4.24 (≈ 10.6 µM) | CN(C)CCCN(C(=O)c1ccc(N(C)C)cc1)c1nc2ccc(F)cc2s1 | 4.1 (≈ 10.2 µM) | 0 | 0 | 4.49 (≈ 11.2 µM)
0.609 (≈ 1.64 µM) | 0.382 (≈ 1.03 µM) | 3.96 (≈ 10.7 µM) | CN(C)CCCN(C(=O)Cc1ccccc1)c1nc2ccc(F)cc2s1 | 3.81 (≈ 10.3 µM) | 0 | 58.3 | 4.16 (≈ 11.2 µM)
1.16 (≈ 2.46 µM) | 0.483 (≈ 1.02 µM) | 0.791 (≈ 1.67 µM) | CN(C)CCCN(C(=O)c1ccc2c(c1)CCCC2)c1nc2ccc(Br)cc2s1 | 2.1 (≈ 4.44 µM) | 0 | 66.7 | 3.21 (≈ 6.78 µM)
0.653 (≈ 1.51 µM) | 0.45 (≈ 1.04 µM) | 4.55 (≈ 10.5 µM) | Cc1cccc2sc(N(CCCN(C)C)C(=O)c3ccccc3Br)nc12 | 3.97 (≈ 9.18 µM) | 0 | 33.3 | 4.76 (≈ 11 µM)
3.44 (≈ 6.46 µM) | 5.59 (≈ 10.5 µM) | 5.53 (≈ 10.4 µM) | CN(C)CCCN(C(=O)c1ccc(S(=O)(=O)N(C)C2CCCCC2)cc1)c1nc2c(F)cccc2s1 | 3.08 (≈ 5.78 µM) | 0 | 0 | 5.16 (≈ 9.69 µM)
0.398 (≈ 0.923 µM) | 0.352 (≈ 0.817 µM) | 4.54 (≈ 10.5 µM) | CN(C)CCCN(C(=O)c1nc2ccccc2s1)c1nc2c(Cl)cccc2s1 | 0.526 (≈ 1.22 µM) | 0 | 33.3 | 0.239 (≈ 0.555 µM)
0.848 (≈ 2.16 µM) | 0.237 (≈ 0.605 µM) | 4.16 (≈ 10.6 µM) | CN(C)CCCN(C(=O)c1ccccc1F)c1nc2c(Cl)cccc2s1 | 3.81 (≈ 9.73 µM) | 13.3 | 0 | 4.41 (≈ 11.3 µM)
1.72 (≈ 4.01 µM) | 4.51 (≈ 10.5 µM) | 0.451 (≈ 1.05 µM) | CN(C)CCCN(C(=O)CCOc1ccccc1)c1nc2cc3c(cc2s1)OCO3 | 3.34 (≈ 7.81 µM) | 0 | 75 | 0.433 (≈ 1.01 µM)
2.4 (≈ 6.79 µM) | 3.39 (≈ 9.6 µM) | 3.43 (≈ 9.71 µM) | CCNc1cc(C)nc(Nc2ccc(NC(=O)CC3CCCC3)cc2)n1 | 3.23 (≈ 9.13 µM) | -1 | 66.7 | 0.299 (≈ 0.846 µM)
0.638 (≈ 1.44 µM) | 0.942 (≈ 2.12 µM) | 4.31 (≈ 9.71 µM) | CCN(CC)c1cc(C)nc(Nc2ccc(NC(=O)c3ccc(Br)o3)cc2)n1 | 2.91 (≈ 6.54 µM) | -1 | 66.7 | 0.344 (≈ 0.774 µM)
0.412 (≈ 0.929 µM) | > 13.3 | > 13.3 | CCN(CC)c1cc(C)nc(Nc2ccc(NC(=O)c3cc4ccccc4oc3=O)cc2)n1 | > 13.3 | 6.7 | 50 | > 13.3
1.18 (≈ 2.6 µM) | 4.31 (≈ 9.49 µM) | > 13.6 | CCNc1cc(C)nc(Nc2ccc(NS(=O)(=O)c3ccc4nc(C)sc4c3)cc2)n1 | 0.543 (≈ 1.19 µM) | 33.4 | 58.3 | 0.404 (≈ 0.889 µM)
